Assay results from ChEMBL document CHEMBL1140341, “Synthesis and radioligand binding studies of C-5- and C-8-substituted 1-(3,4-dimethoxybenzyl)-2,2-dimethyl-1,2,3,4-tetrahydroisoquinoliniums as SK channel blockers related to N-methyl-laudanosine and N-methyl-noscapine” (J Med Chem, 2005).

How the values were obtained:
[1] = target: Small conductance calcium-activated potassium channel (Rattus norvegicus) (UniProt P70604+P70606+P70605); assay: Displacement of [125I]apamin from calcium-activated potassium (SK) channels of rat cortex at 10 uM
Outline: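 Rat cortical synaptosomes (0.2 mg protein/mL) in 10 mM Tris-HCl pH 7.5 with 5.4 mM KCl and 0.1% BSA. Incubated 1 h at 0 °C with about 10 pM 125I-apamin and 10 μM drug. Filtered on polyethylenimine-coated GF/C filters, washed twice, counted by scintillation. Nonspecific binding defined with 0.1 μM unlabeled apamin; filter binding without synaptosomes subtracted.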

[2] = target: Small conductance calcium-activated potassium channel (Rattus norvegicus, UniProt P70604+P70606+P70605); assay: Inhibition of [125I]apamin binding to calcium-activated potassium (SK) channel of rat cortex
Outline: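 Cortical synaptosomes (0.2 mg protein/mL), Tris-HCl 10 mM pH 7.5 buffer with 5.4 mM KCl and 0.1% BSA. 1 h at 0 °C with ±10 pM 125I-apamin and nine drug concentrations (10-4–10-7 M); run for drugs displacing at least 20% at 10 μM. Polyethylenimine-coated GF/C filtration, scintillation counting. Nonspecific binding with 0.1 μM apamin; curve-fitted.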

| Displacement [1] | IC50 [2] | Ki [2] | SMILES |
| --- | --- | --- | --- |
| 2% | – | – | CCc1cccc2c1C(Cc1ccc(OC)c(OC)c1)N(C)CC2 (stereo not given) |
| 5% | – | – | COc1ccc(CC2c3c(Cl)cccc3CCN2C)cc1OC (stereo not given) |
| 10% | – | – | COc1ccc(CC2c3c(C)cccc3CCN2C)cc1OC (stereo not given) |
| 1% | – | – | COc1ccc(CC2c3cccc(Br)c3CCN2C)cc1OC (stereo not given) |
| 27% | 39.6 µM | 7.6 µM | COc1ccc(CC2c3cccc(Cl)c3CC[N+]2(C)C)cc1OC (stereo not given) |
| 8% | – | – | COc1ccc(CC2c3cccc(Cl)c3CCN2C)cc1OC (stereo not given) |
| 1% | – | – | COc1ccc(CC2c3sc(C)cc3CCN2C)cc1OC (stereo not given) |
| 9% | – | – | COc1ccc(CC2c3c(cccc3OC)CC[N+]2(C)C)cc1OC (stereo not given) |
| 1% | – | – | COc1ccc(CC2c3c(cccc3OC)CCN2C)cc1OC (stereo not given) |
| 57% | 8.7 µM | 1.6 µM | COc1ccc(C[C@H]2c3cc(OC)c(OC)cc3CC[N+]2(C)C)cc1OC.[I-] [LAUDANOSINE METHIODIDE] |
| 29% | 25.4 µM | 4.9 µM | COc1ccc(CC2c3cccc(Br)c3CC[N+]2(C)C)cc1OC (stereo not given) |
| 44% | 13.6 µM | 2.6 µM | CCc1cccc2c1C(Cc1ccc(OC)c(OC)c1)[N+](C)(C)CC2.[I-] (stereo not given) |
| 23% | 50 µM | 9.3 µM | COc1ccc(CC2c3c(Cl)cccc3CC[N+]2(C)C)cc1OC.[I-] (stereo not given) |
| 18% | – | – | COc1ccc(CC2c3sc(C)cc3CC[N+]2(C)C)cc1OC (stereo not given) |
| 24% | 28.4 µM | 5.5 µM | COc1ccc(CC2c3c(C)cccc3CC[N+]2(C)C)cc1OC.[I-] (stereo not given) |
| 55% | 8.6 µM | 1.6 µM | COc1ccc(CC2c3c(cccc3C(C)C)CC[N+]2(C)C)cc1OC.[I-] (stereo not given) |
| 2% | – | – | COc1ccc(CC2c3sccc3CCN2C)cc1OC (stereo not given) |
| 27% | 14.1 µM | 3.6 µM | COc1ccc2c(c1OC)C(=O)OC2C1c2c(cc3c(c2OC)OCO3)CC[N+]1(C)C.[I-] (stereo not given) |
| 15% | – | – | COc1ccc(CC2c3sccc3CC[N+]2(C)C)cc1OC (stereo not given) |
| 10% | – | – | COc1ccc(CC2c3c(cccc3C(C)C)CCN2C)cc1OC (stereo not given) |
| 26% | 35.2 µM | 6.8 µM | COc1ccc(CC2c3c(Br)cccc3CC[N+]2(C)C)cc1OC.[I-] (stereo not given) |
| 10% | – | – | COc1ccc(CC2c3c(Br)cccc3CCN2C)cc1OC (stereo not given) |
